# Laboratory results published in publication PMC3564407 (The Febs Journal, 2012).
# Square brackets hold non-standard residues; d marks the D form. Ends that are not written are not given here. Peptide text beside a SMILES is read from it. pGlu = O=C1CC[C@@H](C(=O)O)N1
# Key:
# [1] = target: T1, Drosophila melanogaster AnCE (Drosophila melanogaster, UniProt Q10714); assay: Inhibition of Ang I to Ang II conversion by AnCE; assay type: biochemical; settings: pH 7.5, read-out: % inhibition of the conversion of Ang I to Ang II
# T1 sequence (Q10714 18-615): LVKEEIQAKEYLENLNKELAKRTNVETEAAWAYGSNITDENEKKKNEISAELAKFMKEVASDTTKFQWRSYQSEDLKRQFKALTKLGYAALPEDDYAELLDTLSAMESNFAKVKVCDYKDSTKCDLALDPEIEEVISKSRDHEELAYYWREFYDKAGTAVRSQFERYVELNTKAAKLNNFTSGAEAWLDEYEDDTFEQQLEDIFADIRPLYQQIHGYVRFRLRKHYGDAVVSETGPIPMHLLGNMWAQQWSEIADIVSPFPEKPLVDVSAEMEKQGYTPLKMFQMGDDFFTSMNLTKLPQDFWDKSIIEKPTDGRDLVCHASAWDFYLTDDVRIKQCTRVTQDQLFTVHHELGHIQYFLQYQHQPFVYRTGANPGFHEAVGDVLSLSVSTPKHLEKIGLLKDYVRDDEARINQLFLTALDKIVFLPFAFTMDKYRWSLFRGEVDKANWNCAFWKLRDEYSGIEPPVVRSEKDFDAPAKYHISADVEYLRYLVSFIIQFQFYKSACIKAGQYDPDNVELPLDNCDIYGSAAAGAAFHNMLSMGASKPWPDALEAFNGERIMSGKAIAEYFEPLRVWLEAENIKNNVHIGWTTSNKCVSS
# In short: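 Recombinant D. melanogaster AnCE expressed in P. pastoris and purified by hydrophobic interaction and size-exclusion chromatography; diluted to 250 ng·μL−1 in reaction buffer containing 0.1 mg·mL−1 BSA. Reaction buffer is 0.1 m Hepes pH 7.5, 10 μm ZnSO4, 0.15 m NaCl, with Ang I (100 μm final) as substrate. Ang I consumption was quantified by HPLC-UV at 214 nm without and with 100 μm (initial) Ang II.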
# [2] = target: T1, Drosophila melanogaster AnCE; assay: Inhibition of AnCE with Abz-YRK; assay type: biochemical
# [3] = target: T1, Drosophila melanogaster AnCE; settings: ref [17]; cited from earlier work
# ACE N- and C-domains = settings: mice; ref [7],[8]; cited from earlier work
# ACE N-domain = settings: ref [9],[10]; cited from earlier work
compound,measurement,setting,value
"CC[C@H](C)[C@H](NC(=O)[C@H](Cc1ccc(O)cc1)NC(=O)[C@@H](NC(=O)[C@H](CCCNC(=N)N)NC(=O)[C@@H](N)CC(=O)O)C(C)C)C(=O)N[C@@H](Cc1c[nH]cn1)C(=O)N1CCC[C@H]1C(=O)N[C@@H](Cc1ccccc1)C(=O)O [Ang II, angiotensin II]",inhibition at 100 µM,[1],73%
"CC[C@H](C)[C@H](NC(=O)[C@H](CCCCN)NC(=O)[C@@H]1CCCN1C(=O)[C@H](CCCNC(=N)N)NC(=O)[C@@H]1CCCN1C(=O)[C@@H]1CCCN1C(=O)[C@H](CC(C)C)NC(=O)CNC(=O)[C@@H]1CCC(=O)N1)C(=O)N1CCC[C@H]1C(=O)N1CCC[C@H]1C(=O)O [BPPb, bradykinin-potentiating peptide-b] ([pGlu]GLPPRPKIPP-OH)",Ki,[2],107 µM
"DRVYIHPFHL [Ang I, angiotensin I]",cleavage by AnCE,[3],converts Ang I to Ang II
same,in vivo conversion to Ang II by ACE domain,ACE N- and C-domains,the C-domain is primarily responsible
N-acetyl Ser–Asp–Lys–Pro,degradation by ACE domain,ACE N-domain,the N-domain is solely responsible
"RPPGFSPFR [BK, bradykinin]",cleavage by AnCE,[3],inactivates BK
same,cleavage efficiency by ACE domains,ACE N- and C-domains,cleaved with similar efficiency by both domains
